Assay outcomes: PubChem BioAssay, Johns Hopkins Ion Channel Center
hERG rescue – hERG rescue from dofetilide block, primary screen, cell-based, CHO-hERG, FluxOR thallium flux, dofetilide IC70 | Voltage-gated inwardly rectifying potassium channel KCNH2 (Homo sapiens), Q12809 | dofetilide IC70 present | activation (rescue from dofetilide block), less the hit threshold, % at 10 µM | hit rate 0.51% among 310,000;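 active = activation above the mean of controls blocked by dofetilide plus 5 SD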;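 also: thallium influx through hERG after potassium depolarization seen as dye fluorescence rise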
KCNQ1 pot – potentiators or activators of KCNQ1 channel, primary screen, cell-based, thallium flux, high-throughput. Potassium voltage-gated channel subfamily KQT member 1 (Homo sapiens), P51787. CHO-K1 KCNQ1, thallium flux FluxOR fluorescence; stronger effect = higher value. B-score at 10 µM. hit rate 0.35% among 310,000;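 active = fluorescence ratio B-score, a plate-corrected score, at least three library SD, with initial intensity B-score within 5 SD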
Target sequence (P51787 whole entry, looked up): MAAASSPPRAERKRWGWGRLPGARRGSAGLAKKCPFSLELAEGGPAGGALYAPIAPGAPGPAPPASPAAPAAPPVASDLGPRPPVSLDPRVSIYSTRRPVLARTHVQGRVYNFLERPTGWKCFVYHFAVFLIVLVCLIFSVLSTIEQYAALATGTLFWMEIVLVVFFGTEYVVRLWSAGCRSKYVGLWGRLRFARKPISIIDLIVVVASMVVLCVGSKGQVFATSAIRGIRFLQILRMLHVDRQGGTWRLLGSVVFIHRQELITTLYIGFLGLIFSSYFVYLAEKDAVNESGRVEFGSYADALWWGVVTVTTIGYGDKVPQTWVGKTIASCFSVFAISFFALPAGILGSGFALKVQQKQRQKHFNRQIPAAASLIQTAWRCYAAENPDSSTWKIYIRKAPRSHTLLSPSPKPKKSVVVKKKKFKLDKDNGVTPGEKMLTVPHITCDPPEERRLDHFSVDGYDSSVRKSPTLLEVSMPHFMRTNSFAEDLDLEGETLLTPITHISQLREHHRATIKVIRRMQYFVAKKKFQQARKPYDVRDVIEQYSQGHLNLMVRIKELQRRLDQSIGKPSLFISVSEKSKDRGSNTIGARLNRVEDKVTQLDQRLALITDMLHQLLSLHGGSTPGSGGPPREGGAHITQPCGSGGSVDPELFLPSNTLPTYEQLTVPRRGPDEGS
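System: CHO-K1 cells stably expressing KCNQ1 / Medium: assay buffer for compound exposure, DMSO matched across wells / Reagent: thallium- and potassium-containing depolarizing buffer / Compound: one concentration, matched DMSO / Incubation: 20 min compound pretreatment at room temperature / Measured by: kinetic FluxOR fluorescence, 10 s baseline plus 110 s post-stimulus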
KCNK3 inh – human KCNK3 channel inhibitors, primary screen, CHO cells, FluxOR thallium flux, B-score; AID 602410, 2012; B-score at 10 µM; Potassium channel subfamily K member 3 (Homo sapiens), O14649; hit rate 0.84% among 340,000; FluxOR fluorescence; stronger effect = lower value;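 active = B-score under library mean minus 4 SD, starting fluorescence ratio at most library mean plus 5 SD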;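 also: more negative B-score means stronger inhibition of thallium flux through KCNK3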
KCNQ1 block – inhibitors of human KCNQ1 channel, primary screen, cell-based, thallium flux, high-throughput | CHO-K1 KCNQ1, FluxOR thallium flux fluorescence; stronger effect = higher value | B-score at 10 µM | hit rate 1.3% among 310,000 | AID 2642, 2010;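 active = compounds whose thallium flux B-score, printed positive for inhibition, exceeds three library SD while starting fluorescence stays within three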;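 also: channel opened by potassium depolarization with thallium stimulus after 20 min compound exposure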
Kir21 block – inhibitors of mouse Kir2.1 inward-rectifier potassium channel | Inward rectifier potassium channel 2 (Mus musculus), P35561 | HEK293-Kir2.1, FluxOR thallium flux fluorescence; stronger effect = lower value | B-score at 10 µM | hit rate 0.85% among 310,000;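 active = fluorescence ratio B-score at or below minus 3 SD of library scores, with starting-brightness B-score within 2 SD, cut at about -4.2 in these data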;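 also: channel flux triggered by added potassium and thallium sulfate stimulus; B-score of peak minus minimum fluorescence over baseline after thallium stimulus; more negative B-score means stronger Kir2.1 block with less thallium influx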
KCNK9 block – KCNK9 potassium channel inhibitors, primary screen, HEK293 cells, thallium flux; Potassium channel subfamily K member 9 (Homo sapiens), Q9NPC2; FluxOR thallium flux fluorescence; stronger effect = lower value; B-score at 10 µM; hit rate 1.2% among 310,000;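 active = ratio B-score over 3 SD below the library mean, with starting fluorescence within 5 SD of its mean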;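 also: negative B-score means less thallium flux so channel inhibition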
* hit, by the source's call; i = inactive; . = no result shown. Shown are actives, neighbours in structure and some others; about 3.8% of the full set was active somewhere.

SMILES | hERG rescue | KCNQ1 pot | KCNK3 inh | KCNQ1 block | Kir21 block | KCNK9 block
COc1ccccc1OCC(=O)Nc1oc(-c2ccccc2)c(-c2ccccc2)c1C#N | . | . | -9.4* | . | . | .
Cn1c(Oc2ccc(Cl)cc2)c(C=O)c2ccccc21 | -3 | i | i | i | 0.01 | i
CCC/C=C(\CCC)C(NC(=O)OCC(C)C)c1ccc(C(=O)OC)cc1 (stereo unspecified) | -8 | i | i | 9* | 1.1 | i
OC(CNC1CCCCC1)COCCOc1ccc(Br)cc1 (stereo unspecified) | -11 | i | i | i | -4.3* | i
CC(=N/O)/C(=N\O)c1ccc(C)o1 | -5 | i | i | i | 0.25 | i
Cc1cc(C)n(C(C[N+](=O)[O-])c2ccc(Cl)cc2)n1 (stereo unspecified) | -14 | i | i | i | -5.2* | i
Cn1c(CNc2nc3ccccc3n2C)nc2ccccc21 | -14 | i | i | i | -0.33 | i
Clc1ccc(-c2nnc3n2CCCS3)cc1 | -14 | i | i | i | 2.4 | i
O=C(Nc1ccn(CCCN(CCCn2ccc(NC(=O)OCc3ccccc3)nc2=O)CCc2cc3ccccc3[nH]2)c(=O)n1)OCc1ccccc1 | . | . | i | . | . | .
CCOC(=O)c1sc(NC(=O)Cc2ccc(C)cc2)nc1C | -18 | i | i | i | -4.3* | i
Cc1cc(C)nc(NC(=O)c2cc(-c3ccc(C)s3)nc3ccccc23)c1 | -5 | i | i | 6* | 2.5 | i
c1ccc(-n2c(SCc3nc(-c4cccs4)no3)nnc2-c2ccco2)cc1 | -6 | i | i | i | -1.5 | i
Cc1ccc(C(=O)N2CCC(C(=O)NC3CCCC3)CC2)cc1 | -9 | i | i | i | -0.97 | i
CC1CCc2c(nc3nc[nH]n3c2=O)C1 (stereo unspecified) | -5 | i | i | i | 1.1 | i
c1ccc2oc(-c3ccn[nH]3)cc2c1 | 6.9* | i | i | i | -1.3 | i
CCC/C=C(\CCC)C(NS(=O)(=O)c1cccc2cccnc12)c1ccc(C(=O)OC)cc1 (stereo unspecified) | -12 | i | . | 6* | -0.1 | i
Cc1ccc(OCCCn2ccnc2)cc1C | -7 | i | i | i | 0.15 | i
O=C(CC(=O)c1cc(Cl)ccc1O)c1ccccc1 | -3 | 18* | i | i | -1 | i
CCCN1C(=O)/C(=C/c2ccc(C)s2)NC1=S | 32* | 32* | i | i | 0.44 | i
CC(OCC(O)CN(C)CCOc1ccccc1)c1ccc(Cl)cc1 (stereo unspecified) | -10 | i | i | i | -5* | i
Cc1cccc(S(=O)(=O)Nc2ccc(C)c3c2OC(C)(C)C3)c1 | -9 | i | i | i | -5.9* | i
COC(=O)c1ccc(Cl)c(NC(=O)Cc2ccccc2[N+](=O)[O-])c1 | -3 | i | i | i | -0.28 | i
CCOc1cc(/C=N/NC(=O)c2ccncc2)ccc1OC(=O)c1ccco1 | -11 | i | i | i | -0.66 | i
Cc1noc(C)c1COC(=O)C1(c2cccc(F)c2)CCCC1 | -11 | i | i | i | -4.3* | i
CCn1c(/C=C/Nc2ccccc2)[n+](CC)c2cc(Cl)c(Cl)cc21 | -28 | i | i | i | -7* | i
SMILES | hERG rescue | KCNQ1 pot | KCNK3 inh | KCNQ1 block | Kir21 block | KCNK9 block
CCCCCC(=O)NC(NC(=S)NC1CCS(=O)(=O)C1)C(Cl)(Cl)Cl (stereo unspecified) | 5.6* | i | i | i | 0.19 | i
Cc1cc(Cl)c(C)c(S(=O)(=O)N2CCN(C(=O)C3CCCO3)CC2)c1Cl (stereo unspecified) | . | . | i | . | . | .
O=C(/C=C/c1ccccc1O)c1ccco1 | -1 | i | i | i | -3.5 | i
Cc1c(C(=O)Nc2ccc3c(c2)OCCO3)sc2ncnc(N3CCCCC3C)c12 (stereo unspecified) | -16 | i | i | i | 0.73 | i
CC(Oc1cccc(Cl)c1)C(=O)Nc1ccccc1C(=O)N1CCCCC1 (stereo unspecified) | -13 | i | i | i | -1.3 | i
O=C(Nc1ccccn1)c1cc(-c2cccnc2)nc2ccc(Br)cc12 | -13 | i | i | i | -0.4 | -6.9*
Cc1nc(N)nc(N)c1-c1ccc(Cl)c(Cl)c1 | . | . | i | . | . | .
CCOC(=O)C(NC(=O)c1ccccc1)=C(C)C | 5.4* | i | i | i | -1.4 | i
CC(C)C[C@@H](CC#N)N1CCN(Cc2ccccc2)CCC1=O | -7 | i | i | i | 0 | i
Cc1cccc(CS(=O)(=O)c2nnc([C@H](Cc3ccccc3)NC(=O)OC(C)(C)C)o2)c1 | -22 | i | i | i | -8.1* | i
O=C(NC(=S)NNC(=O)c1ccc(Cl)cc1Cl)c1cccnc1 | -9 | i | i | i | 0.01 | i
Cc1cc2[nH]c3c(c[n+](C)c4ccccc34)c2cc1C | -21 | i | i | i | -7.8* | i
Cc1ccccc1NC(=S)NNC(=O)c1csc2c1CCC(C)C2 (stereo unspecified) | -8 | 10* | i | i | 2.2 | i
O=C(Nc1ccc(Cl)c(Cl)c1)c1ccc(Cl)c(Cl)c1 | -7 | i | i | 7* | -0.45 | i
O=C(CN(C(=O)c1cccc([N+](=O)[O-])c1)C1CCCCC1)Nc1ccc(Cl)c([N+](=O)[O-])c1 | -4 | i | i | i | 2 | i
O=C(Cc1cccc2ccccc12)N/N=C/c1ccc(Sc2cccc3cccnc23)o1 | -9 | i | . | i | 0.01 | -9.8*
CC1(C)Cc2c(c(-c3ccco3)nc3sc4c(NCCO)ncnc4c23)CO1 | -13 | i | i | i | -0.65 | i
CCn1c(SCC(=O)N2CCCc3ccccc32)nc2cccnc21 | -14 | i | i | i | -4.9* | i
Cc1ccc(NC(=O)c2ccc(OC(=O)COc3ccc(Cl)cc3C)cc2)cc1 | -4 | i | i | i | 0.54 | i
